High-throughput results: PubChem, several laboratories
A selection: hits, their analogues and other compounds. The true share with any hit is near 2.2%.
VIM-2 inhibitor: inhibitors of Pseudomonas aeruginosa VIM-2 metallo-beta-lactamase. actives 0.89% (n = 290,000). purified VIM-2, nitrocefin hydrolysis, epi-absorbance fluorescence. inhibition, % at 5.6 µM;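 active = inhibition above the mean of all tested compounds plus 3 SD, cutoff set per screening run, cut at about 7.5% in these data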;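 also: red hydrolysis product quenches plate fluorescence so inhibitors raise well fluorescence; 0% = enzyme with DMSO and 100% = DMSO without enzyme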
IMP-1 inhibitor: blocks Pseudomonas aeruginosa IMP-1 metallo-beta-lactamase | purified IMP-1, nitrocefin hydrolysis, epi-absorbance fluorescence | inhibition, % at 5.6 µM | actives 0.45% (n = 290,000);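 active = inhibition above the mean plus 3 SD of all compounds in the same screening run, cut at about 4.5% in these data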;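 also: 0% = IMP-1 with DMSO and 100% = DMSO wells lacking enzyme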
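Assay system: purified recombinant IMP-1 beta-lactamase. Input: IMP-1 0.2 nM before substrate addition. Buffer or medium: Zinc- and detergent-supplemented HEPES buffer, pH 7.1. Schedule: 25 °C, 15 min preincubation, 25 min reaction. Signal: Epi-absorbance fluorescence, 480 nm excitation, 530 nm emission. Evaluation: percent inhibition from optical density relative to buffer-blank wells.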
MLLE-PAM2 inh: inhibitors of microRNA-mediated deadenylation, human PABP1 MLLE binding. P11940. GST-MLLE / FITC-PAM2 fluorescence polarization. inhibition, % at 20 µM. actives 0.36% (n = 360,000). AID 588489; in the data active = inhibition above about 35%, passing the limit was not always enough;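 also: plate controls were DMSO wells with GST-MLLE for no effect and wells lacking GST-MLLE protein for full effect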
Target sequence (P11940 whole entry, looked up): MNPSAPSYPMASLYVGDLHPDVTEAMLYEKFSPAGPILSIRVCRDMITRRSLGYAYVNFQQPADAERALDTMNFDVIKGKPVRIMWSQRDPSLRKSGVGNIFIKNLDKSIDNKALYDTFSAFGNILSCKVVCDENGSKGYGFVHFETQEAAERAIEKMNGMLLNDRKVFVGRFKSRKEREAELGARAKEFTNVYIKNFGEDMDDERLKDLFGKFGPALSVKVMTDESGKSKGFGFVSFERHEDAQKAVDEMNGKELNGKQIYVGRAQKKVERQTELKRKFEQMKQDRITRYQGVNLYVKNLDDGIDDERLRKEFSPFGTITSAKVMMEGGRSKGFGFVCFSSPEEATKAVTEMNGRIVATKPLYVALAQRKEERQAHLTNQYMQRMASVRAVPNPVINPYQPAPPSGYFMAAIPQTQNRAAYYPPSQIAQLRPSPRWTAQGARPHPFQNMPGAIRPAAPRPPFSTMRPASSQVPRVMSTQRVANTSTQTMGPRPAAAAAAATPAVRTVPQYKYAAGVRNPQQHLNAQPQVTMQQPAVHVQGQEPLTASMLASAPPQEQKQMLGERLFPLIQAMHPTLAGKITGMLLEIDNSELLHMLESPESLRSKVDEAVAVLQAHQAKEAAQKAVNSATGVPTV
eIF4H FP inh: inhibitors of RNA binding by human eIF4H; Q15056; eIF4H fluorescence polarization binding assay; inhibition, % at 35 µM; actives 0.94% (n = 290,000); AID 2012;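 also: calls also rest on retests at 20 µM and on dose response follow-up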
PABP polyA inh: blocks human PABP binding to poly(A) RNA; fluorescence polarization; actives 1% (n = 290,000); calls only at 35 µM; P11940;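 also: calls also rest on retests at 20 µM and on dose response follow-up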
Active calls of the source: *; i = inactive; ? = inconclusive; . = no result shown; + = active, no number. Unless noted, no rule for the calls is given here.

SMILES	VIM-2 inhibitor	IMP-1 inhibitor	MLLE-PAM2 inh	eIF4H FP inh	PABP polyA inh
CN1CCN(S(=O)(=O)Cc2ccc(Cl)cc2)CC1	-1.6	-2.8	4.0	-4.4	i
Cc1ccc(N=C2NC(=O)CS2)cc1	-0.8	-3.5	-22.1	-4.4	i
Cn1c(N)c(S(=O)(=O)N2CCN(c3cccc(Cl)c3)CC2)c(=O)n(C)c1=O	-0.5	-1.0	-11.9	8.8	i
O=c1nc2c(O)cccn2c2c1c(=O)[nH]c1ccccc12	5.3	8.3*	113.0	80.0	i
S=c1[nH]nc(-c2ccc3c(c2)OCO3)n1-c1ccccc1	11.2*	-3.6	-1.5	-7.7	i
COC(C[C@@H]1O[C@H]1C(=O)[C@@H](C)OCc1ccccc1)OC	.	.	14.3	.	.
COc1ccc(-c2cc(C(=O)Nc3ccccc3SC)no2)cc1	-0.5	-1.5	-10.7	-4.3	i
O=S(=O)(O)c1ccc(O)c2cc(Nc3ccccc3)ccc12	.	.	44.6*	.	.
CN(CCC#N)c1ccc(/C=C(\C#N)c2ccccn2)cc1	3.5	25.1*	-15.1	?	i
COCCOC(=O)c1[nH]c2c(c1C)C(=O)CC(c1ccco1)C2 (stereo not drawn)	2.1	0.4	7.0	83.6*	i
O=C(/C=C/c1ccco1)NCC1OCCc2ccccc21 (stereo not drawn)	-2.9	-1.6	11.1	86.8*	+
CCOC(=O)c1sc2nc3c(SCC(=O)O)cc(C(=O)c4ccccc4O)cn3c(=O)c2c1C	-3.1	-0.9	-14.1	61.0	i
COCCCNC(=S)NNC(=O)c1csc(C)n1	-1.7	8.7*	5.0	11.1	i
CCOC(=O)CN1C(=O)S/C(=C\c2ccc(-c3cccc(C(=O)O)c3C)o2)C1=O	.	.	-12.4	.	.
O=c1oc2c3c4c(cc2s1)CCCN4CCC3	5.2	-1.0	74.1*	122.4*	+
N#CCc1cnc2ccccc2n1	-1.1	-0.5	12.5	89.3*	+
COc1ccc(/C(C)=N/N=C(N)N)c(O)c1	-3.5	-2.8	-4.2	-2.1	i
COc1cccc2[nH]c3c(N4CCCCC4)ncnc3c12	5.8	-2.2	-2.9	-0.7	i
CC1=C(C#N)c2nc(N)c(C#N)c(C)c2/C1=C\c1ccc(-c2ccccc2C(=O)O)o1	-0.5	-1.8	-4.2	85.9*	+
O=c1oc(/C=C/c2ccc([N+](=O)[O-])s2)nc2ccccc12	-1.3	-2.5	-21.4	97.1*	+
O=C(COC(=O)CNC(=O)c1ccc(Cl)c([N+](=O)[O-])c1)NNC(=O)c1ccccc1F	.	.	-0.4	.	.
COc1cc(OC)cc(C(=O)/C=C2\Sc3ccccc3N2C)c1	0.1	-2.5	35.5	6.6	i
c1csc(-c2nnsc2-c2nc3ccccc3[nH]2)c1	0.2	-3.5	-1.3	69.2*	+
CC1=C(C#N)C(=O)OC(C)(C)C1	-1.2	-3.3	86.8	121.5*	+
COCCn1c(C)cc(C(=O)CSc2cc(C)c3ccccc3n2)c1C	-0.5	5.7*	7.3	7.5	i
SMILES	VIM-2 inhibitor	IMP-1 inhibitor	MLLE-PAM2 inh	eIF4H FP inh	PABP polyA inh
COCCNC(=S)N(c1ccccc1)C(C)C	-1.0	-3.2	-12.8	2.5*	i
COc1ccccc1/C=C(\NC(=O)c1ccc(OC)c(OC)c1)C(=O)Nc1cccc([N+](=O)[O-])c1	-4.8	-1.4	4.9	-9.1	i
COc1cc2c(cc1OC)CN(CC(=O)Nc1ccc(C)c(C)c1)CC2	-3.1	-2.1	8.2	0.4	i
Cc1cc(Oc2ccccc2)nc(SCC(=O)Nc2ccc(Cl)cc2Cl)n1	-4.8	46.3*	26.8	-4.9	i
CC1CCCCC12NC(=O)N(CC(=O)Nc1ccc(OC(F)F)cc1)C2=O (stereo not drawn)	.	.	-2.9	.	.
COc1ccc([C@H]2C[C@H](n3cc(C4CC4)nn3)[C@@H](O)CN2CC2CCCCC2)cc1	.	.	-1.4	.	.
COc1ccc(Br)c2oc(SC)cc(=O)c12	9.2*	-5.9	-1.0	1.0	i
Cc1ccc(C(CCN(Cc2ccccc2)C(=O)c2ccco2)c2ccco2)cc1 (stereo not drawn)	-0.2	-0.6	-0.1	39.8	i
COC(=O)C1C2C=CC3(CN(Cc4ccco4)C(=O)C13)O2 (stereo not drawn)	-1.8	3.0	5.6	-2.9	i
C(=Nc1cccc2c(N=Cc3ccco3)cccc12)c1ccco1	-1.1	16.2*	66.7*	?	i
O=C(c1cnn2c(C(F)(F)F)cc(-c3cccs3)nc12)N1CCN(C(c2ccccc2)c2ccccc2)CC1	-2.9	-3.6	6.9	-7.7	i
COc1ccc(Cl)cc1NC(=O)C1CCN(C(=O)Nc2ccccc2)CC1	.	.	-26.8	.	.
CCN(CC)CCCN1C(=O)C(=O)/C(=C(/O)c2ccc(C)cc2)C1c1ccccn1 (stereo not drawn)	-3.0	-0.9	-1.5	3.1*	+
COc1ccc(C2=NS(=O)(=O)N(C)C(C(=O)NC3CCCC3)=C2)cc1OC	-2.4	-2.8	0.2	-5.7	i
CCOC(=O)C1CCN(c2ncnc3c2[nH]c2cccc(OC)c23)CC1	8.4*	-2.8	-10.1	-0.3	i
Cc1ccc(-c2csc3ncnc(SCc4ccc(C(=O)O)cc4)c23)cc1	-2.7	-1.4	-10.7	94.6*	i
C=CCn1cc(C(C)=O)c(=O)[nH]c1=O	-1.6	-2.1	18.4	-3.2	i
CCOC(=O)C1CCN(C(=O)Cn2nc(C)n3nc(-c4ccc(CC)cc4)cc3c2=O)CC1	0.1	-1.6	13.6	-7.9	i
CCCCCC(=O)N/N=C(\C)c1ccc(N2CCCCC2)cc1	-5.8	-1.2	3.6	-6.6	i
CNc1ccc(Br)cc(C(=O)/C=C/c2ccc(Cl)cc2Cl)c1=O	-1.4	-0.5	-121.3	67.9	i
O=C(NN1C(=O)CSC1=S)C(=O)NN1C(=O)CSC1=S	4.2	17.6*	13.2	75.2	i
CNc1ccc(Br)cc(C(=O)/C=C/c2cccc(OC)c2)c1=O	0.8	10.2*	-63.3	80.5*	+
C=CCn1c(O)c(N=NC(=S)Nc2cccc(C)c2)c2ccccc21	-4.0	-4.2	41.6*	5.2	i
COC(C)(C)[C@@H](O)COc1c2ccoc2cc2oc(=O)ccc12	.	.	-5.7	.	.
O=C(O)c1ccccc1OCc1ccccc1Br	9.1*	1.2	11.7	-2.1	i
COc1cc(OC)c(OC)cc1/C=C1\Oc2cc(OCC(=O)N3Cc4ccccc4C[C@H]3C(=O)O)ccc2C1=O	11.9*	3.4	-6.8	?	?
